Most compounds without a hit are left out; they make up all but 0.79% or so of the library.
hIAP inh: human IAP inhibition | P09923 | purified IAP, CDP-Star luminescence, 30 min | inhibition, % at 10 µM | 330,000 compounds, 0.12% hits | AID 2544;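 active = inhibition reaching a set limit with compound at 10 µM in the primary screen, cut at about 35% in these data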
Target sequence (P09923 whole entry, looked up): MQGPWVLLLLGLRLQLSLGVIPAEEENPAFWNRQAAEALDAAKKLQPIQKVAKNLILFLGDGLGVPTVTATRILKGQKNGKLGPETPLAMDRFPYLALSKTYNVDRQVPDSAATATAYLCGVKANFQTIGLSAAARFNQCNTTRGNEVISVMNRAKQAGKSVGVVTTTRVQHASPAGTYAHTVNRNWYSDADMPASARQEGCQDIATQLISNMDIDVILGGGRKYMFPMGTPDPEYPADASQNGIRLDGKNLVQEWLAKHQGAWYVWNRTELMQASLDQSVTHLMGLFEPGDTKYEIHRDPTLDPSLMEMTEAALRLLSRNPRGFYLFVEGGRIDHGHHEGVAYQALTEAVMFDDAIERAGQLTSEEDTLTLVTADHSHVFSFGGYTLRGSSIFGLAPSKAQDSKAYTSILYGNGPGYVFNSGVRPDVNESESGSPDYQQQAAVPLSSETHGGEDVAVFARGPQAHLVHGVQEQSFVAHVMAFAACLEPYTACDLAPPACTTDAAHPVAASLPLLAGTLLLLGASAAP
bIAP act: increases bovine intestinal alkaline phosphatase activity; purified bovine IAP, CDP-star luminescence, 30 min; active compounds read high; fold of DMSO-control signal, blank-subtracted; activation factor at 20 µM; 200,000 compounds, 0.17% hits; AID 1016;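 active = activation factor of 2 or more at 20 µM, a signal rise over negative controls twice the positive control's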
mIAP block: blocks mouse intestinal alkaline phosphatase; purified mouse IAP, CDP-Star luminescence, 30 min; inhibition, % at 10 µM; 330,000 compounds, 0.2% hits; AID 2806;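 active = inhibition of at least 40% at 10 µM in the primary screen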
bIAP inhibitor: intestinal alkaline phosphatase (bovine) inhibition; purified bovine IAP, CDP-star luminescence, 30 min; inhibition, % at 20 µM; 190,000 tested, under 10 active; AID 1019;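 active = over 50% inhibition of intestinal alkaline phosphatase at 20 µM in the single-dose screen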
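System: Purified bovine intestinal alkaline phosphatase (IAP) enzyme | Input: IAP diluted 1/65,000,000 in the well | Also added: CDP-star chemiluminescent phosphatase substrate, 30 µM final | Dosing: 20 µM single dose | Times: Enzyme reaction for 30 min at room temperature | Detection: Luminescence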
hIAP activ: human IAP activation. activation factor at 10 µM. 330,000 compounds, 0.16% hits. purified human IAP, CDP-Star luminescence, 30 min; active compounds read high; 1 = vehicle-only enzyme, 0 = enzyme-free background;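 active = activation factor of the enzyme at least 2-fold when tested at 20 µM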
mIAP act: increases mouse intestinal alkaline phosphatase activity; AID 2805; 330,000 compounds, 0.24% hits; muIAP, CDP-Star luminescence, 30 min; active compounds read high; 1 = vehicle-only enzyme signal, 0 = enzyme-free wells; activation factor at 10 µM;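 active = activation factor of at least 2 at 20 µM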
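also added = chemiluminescent substrate CDP-Star | test system = mouse IAP enzyme | signal = chemiluminescence readout | compound = DMSO-dissolved test compounds | incubation = 30 min at room temperature | benchmarks = DMSO wells, no-enzyme wells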
hIAP act confirm: human IAP activation confirmation; shares compounds with hIAP activ; purified IAP, CDP-Star luminescence, 30 min; active compounds read low; activation (%Activity, negative = activation), % at 8.3 µM; 880 compounds, 10% hits; AID 434926;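 active = at least twofold enzyme activation in any of six single-dose repeats, which the averaged readout prints as negative percent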
A number is an active result; 0 = inactive; - = not tested or not shown.

SMILES | hIAP inh | bIAP act | mIAP block | bIAP inhibitor | hIAP activ | mIAP act | hIAP act confirm
COc1ccc(-n2nc3c(N4CCC(C(=O)NCc5cccc(C)c5)CC4)nnc(C)c3c2C)cc1 | 0 | - | 0 | - | 2.2 | 0 | 0
CCn1c(C)nc2cc(C(=O)N/N=C/c3cccc(O)c3O)ccc21 | 0 | 0 | 0 | 0 | 2.6 | 0 | -43
Cc1cc(OCC(=O)Nc2cccc(S(=O)(=O)N3CCCC3)c2)ccc1Cl | 0 | - | 0 | - | 0 | 0 | -
Cc1ccc(C(C)NC(=S)NCc2ccc(F)cc2)cc1C (configuration not stated) | 0 | - | 0 | - | 0 | 0 | -
O=C(NC(=S)NNC(=O)c1ccco1)c1ccccc1 | 0 | - | 0 | - | 2 | 0 | 0
O=C(Nc1ccc(C(=O)N2CCN(c3ccccc3)CC2)cc1)C1=CSCCO1 | 0 | - | 0 | - | 0 | 0 | -
COCCn1c(SCC(=O)Nc2cc(C)on2)nnc1C(C)C | 0 | - | 0 | - | 0 | 0 | -
COc1ccc(OC)c(NC(=O)c2cc(-c3ccc(C)cc3O)n[nH]2)c1 | 0 | 0 | 0 | 0 | 2.2 | 0 | 0
COc1ccccc1/C=C1\S/C(=N/NC(=O)c2cccc(Br)c2)NC1=O | 0 | 0 | 0 | 0 | 2.5 | 0 | 0
COc1ccc2nc(NNC(=O)c3cc(=O)c4ccccc4o3)sc2c1 | 0 | 0 | 0 | 0 | 2.2 | 0 | 0
COc1ccccc1N(C)S(=O)(=O)c1ccc(Cl)c(C(=O)NNC(=O)c2ccccc2O)c1 | 0 | - | 0 | - | 2.3 | 0 | 0
COc1ccc(C(=O)NC(=S)NNC(=O)c2ccc(NC(C)=O)cc2)cc1Br | 0 | 0 | 0 | 0 | 2.1 | 0 | 0
CCCn1c(C(O)c2ccc(C)cc2)nc2ccccc21 (configuration not stated) | 0 | - | 0 | - | 0 | 0 | -
Cc1n[nH]c(C)c1NC(=O)CSc1nnnn1-c1cccc(F)c1 | 0 | - | 0 | - | 0 | 0 | -
CCOc1ccc(C2NC(=O)C(C#N)=C(S)N2c2ccc(C)cc2)cc1OC (configuration not stated) | 0 | 0 | 0 | 0 | 2 | 0 | 0
COc1ccc(N2CCN(CCNC(=O)CCC(=O)NNc3nc4ccccc4c4nc(C)nn34)CC2)cc1 | 0 | - | 0 | - | 2.5 | 0 | 0
CCCCC(CC)C(=O)Nc1cc(=O)[nH]c2nc3ccccc3n12 (configuration not stated) | 0 | - | 0 | - | 2 | 0 | 0
O=C(Cc1ccc(Cl)c(Cl)c1)NNC(=S)NCC1CCCO1 (configuration not stated) | 0 | - | 0 | - | 2.1 | 0 | -98
Cc1ccc(N/C=C/C(=O)c2ccco2)c(O)c1 | 0 | - | 0 | - | 2.2 | 0 | 0
Cc1cccc(NC(=O)CCc2ccc(C)o2)c1 | 37 | 0 | 0 | 0 | 0 | 0 | 0
O=C(COC(=O)c1cccc(OC(F)F)c1)Nc1ncccn1 | 0 | - | 0 | - | 0 | 0 | -
O=C(Nc1cccc(-c2cccc(Cl)c2)c1)C1CCN(Cc2ccccn2)CC1 | 0 | - | 0 | - | 0 | 0 | -
CC(C)[C@H](NC(=O)[C@@H]1Cc2ccccc2CN1C(=O)OC(C)(C)C)C(=O)NCC1CCCO1 (some centres not stated) | 0 | - | 0 | - | 0 | 0 | -
Cc1ccc(O)c(/C=N/NC(=O)c2[nH]ncc2Br)c1 | 0 | 0 | 0 | 0 | 2.2 | 0 | 0
CC1=Nc2ccccc2N=C(NC(=O)CSC(=S)N2CCN(C)CC2)C1c1ccccc1 (configuration not stated) | 0 | - | 0 | - | 2.4 | 0 | 0
SMILES | hIAP inh | bIAP act | mIAP block | bIAP inhibitor | hIAP activ | mIAP act | hIAP act confirm
CCOc1ncccc1C(=O)OC(C)C(=O)Nc1ccc(N2CCOCC2)cc1 (configuration not stated) | 0 | - | 0 | - | 0 | 0 | -
C#CCOCCOCCOCCNc1nc(N2CCN(C(=O)CCCCCCCCCCNC(=O)Cn3cc(C[C@@H](C)O)nn3)CC2)nc(N2CCN(C(=O)CCCCCCCCCCNC(=O)[C@H](CCCCN)n3cc(CCCC(=O)O)nn3)CC2)n1 | 0 | - | 0 | - | 0 | 0 | -
Cc1cccc(C(=O)OCN2C(=O)c3ccccc3C2=O)c1[N+](=O)[O-] | 41.5 | - | 0 | - | 0 | 0 | 0
CCOC(=O)c1cc(CC)sc1NC(=O)COC(=O)C1CCC1 | 0 | - | 0 | - | 0 | 0 | -
CC1CCCN(C(C(=O)Nc2ccc3c(c2)OCCO3)c2ccccc2)C1 (configuration not stated) | 0 | 0 | 0 | 0 | 0 | 0 | -
CC(=O)N1CCN(S(=O)(=O)c2cccc(C(=O)OCc3ccc(C(C)(C)C)cc3)c2)CC1 | 0 | - | 0 | - | 0 | 0 | -
c1ccc(-c2nnc(CN3CCC4(CC3)OCCO4)o2)cc1 | 41 | 0 | 0 | 0 | 0 | 0 | 0
O=C(NC(=S)NCc1ccccc1)c1cccs1 | 40 | - | 0 | - | 0 | 0 | 0
Cn1nc(C(=O)OCC(=O)Nc2ccc3ccccc3c2)c2ccccc2c1=O | 0 | 0 | 0 | 0 | 0 | 0 | -
O=C(NNc1ccc([N+](=O)[O-])cc1[N+](=O)[O-])c1ccco1 | 36 | - | 0 | - | 0 | 0 | 0
COC(=O)c1ccc(OC(=O)/C=C/c2ccco2)cc1 | 0 | - | 0 | - | 0 | 0 | -
C=CCn1c(CNS(=O)(=O)c2ccc(F)cc2)n[nH]c1=S | 0 | - | 0 | - | 0 | 0 | -
Cc1ccc(NC(=O)c2[nH]cnc2C(=O)NN)cc1 | 0 | 0 | 0 | 0 | 2.11 | 0 | 0
Cc1ccc(NC(=O)[C@@H]2CCC(=O)N2C2OC(=O)c3ccccc32)cc1Cl (some centres not stated) | 0 | - | 0 | - | 0 | 0 | -
CC(NC(=O)c1ccc2nc[nH]c2c1)c1ccccc1 (configuration not stated) | 0 | 0 | 0 | 0 | 2.4 | 0 | 0
COc1ccc2[nH]c(C(=O)N/N=C/c3ccc(O)cc3O)cc2c1 | 0 | - | 0 | - | 2 | 0 | 0
COc1ccc(NC(=O)C2CCN(Cc3cnn(-c4ccccc4)c3-n3cccc3)CC2)cc1OC | 0 | 3.3 | 0 | 0 | 2 | 0 | 0
O=C(O)COn1c(-c2ccc(Cl)cc2)nc2ccc(Cl)cc21 | 0 | 0 | 0 | 0 | 2.16 | 0 | 0
CC(=O)NNc1ncnc2c1cnn2-c1ccc(C)c(C)c1 | 0 | 0 | 0 | 0 | 2.5 | 0 | 0
O=C(Nc1cccc2cccnc12)c1ccc2c(c1)OCCO2 | 0 | 0 | 0 | 0 | 0 | 0 | -
CSCCC(NS(=O)(=O)c1ccccc1F)C(=O)NNC(=O)c1csc(N2CCOCC2)n1 (configuration not stated) | 0 | - | 0 | - | 2.65 | 0 | 0
Nc1nc(NCCCN2CCOCC2)nc(Nc2cccc(F)c2)c1[N+](=O)[O-] | 36 | - | 0 | - | 0 | 0 | 0
C[C@H]1CN([C@@H](C)CO)C(=O)c2cc(NC(=O)C3CCCCC3)ccc2O[C@H]1CN(C)Cc1ccc(-c2ccccc2)cc1 | 0 | - | 0 | - | 0 | 0 | -
CCOCCCNc1nc2c(C)cccn2c(=O)c1/C=C1\SC(=S)N(C(C)CC)C1=O (configuration not stated) | 36 | - | 0 | - | 0 | 0 | 0
CCOc1cc(/C=C2\SC(=S)N(N3CCOCC3)C2=O)ccc1O | 39 | - | 0 | - | 0 | 0 | 0
C[C@@H](OC(=O)N1CCCCC1)[C@H]1O[C@]2(C)CCCC[C@H]1O2 | 0 | - | 0 | - | 0 | 0 | -
CCSc1nnc(SCC(=O)c2c(N)n(C)c(=O)n(C)c2=O)s1 | 0 | - | 0 | - | 0 | 0 | -

High-throughput results: PubChem, Sanford-Burnham Center for Chemical Genomics
